Beta2AR agonist: beta2AR agonists driving receptor internalization, primary screen, cell-based, FAP fluorogen, flow cytometry; Beta-2 adrenergic receptor (Homo sapiens), P07550; Am2.2-beta2AR cells; response, % (concentration not given with the values); actives 0.43% (n = 340,000);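 active means response above a set limit, near 3 SD of response in nonfluorescent compounds, cut at about 42% in these data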
MC4R ag barr: MC4R agonists recruiting beta-arrestin, primary screen, cell-based, luminescence, agonist arm of biased-ligand search | actives 0.98% (n = 360,000) | U2OS MC4R beta-arrestin complementation; percent of melanotan II response, DMSO zero | activation, % at 8.9 µM;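 active means activation above a per-plate cutoff, the mean activation of sample wells on that plate plus 3 SD, cut at about 8% in these data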
Target sequence (P32245 whole entry, looked up): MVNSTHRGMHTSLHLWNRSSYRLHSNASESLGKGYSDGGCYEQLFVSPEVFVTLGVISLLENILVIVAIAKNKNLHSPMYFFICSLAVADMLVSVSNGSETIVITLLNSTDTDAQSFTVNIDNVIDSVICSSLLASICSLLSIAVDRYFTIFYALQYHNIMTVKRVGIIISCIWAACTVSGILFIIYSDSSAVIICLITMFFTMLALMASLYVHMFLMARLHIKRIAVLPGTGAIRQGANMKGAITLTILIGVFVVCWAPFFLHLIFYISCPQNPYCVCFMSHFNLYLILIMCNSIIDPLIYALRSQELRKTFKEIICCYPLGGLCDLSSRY
TAAR1 antag: human TAAR1 antagonists, primary screen, Fluo-8 calcium fluorescence, CHO RD-HGA16 cells; Trace amine-associated receptor 1 (Homo sapiens), Q96RJ0; antagonist; inhibition, % at 3 µM; actives 1.5% (n = 360,000); AID 624466, 2012;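 active means inhibition above a per-plate cutoff, the mean inhibition of test compounds on that plate plus 3 SD, cut at about 49% in these data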;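 further: 0% = DMSO plus EC80 beta-PEA response and 100% = DMSO alone without agonist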
Target sequence (Q96RJ0 whole entry, looked up): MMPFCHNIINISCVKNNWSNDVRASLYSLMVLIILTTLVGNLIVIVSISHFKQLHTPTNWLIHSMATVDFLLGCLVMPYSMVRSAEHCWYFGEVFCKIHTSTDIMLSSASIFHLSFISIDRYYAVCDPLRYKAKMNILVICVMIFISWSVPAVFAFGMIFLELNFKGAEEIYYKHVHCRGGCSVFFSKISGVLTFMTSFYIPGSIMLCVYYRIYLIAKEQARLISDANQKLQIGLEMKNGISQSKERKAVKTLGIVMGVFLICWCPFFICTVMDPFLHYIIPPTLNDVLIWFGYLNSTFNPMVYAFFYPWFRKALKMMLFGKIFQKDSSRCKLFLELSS
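Material: CHO RD-HGA16 cells bearing hTAAR1; compound dosing: one-point dosing, 3 µM nominal final; schedule: dye loading 75 min at 37 °C, then 30 min room temperature; measured by: calcium fluorescence with Fluo-8; control set: vehicle and agonist controls; replication: n of 1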
TAAR1 ag: human TAAR1 agonists, primary screen, Fluo-8 calcium fluorescence, CHO RD-HGA16 cells. Trace amine-associated receptor 1 (Homo sapiens), Q96RJ0. vehicle wells 0%, saturating PEA agonist 100%. activation, % at 3 µM. actives 0.99% (n = 360,000). AID 624467, 2012;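 active means activation above the mean activation of all test compounds in the run plus 3 SD, cut at about 38% in these data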
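Assay system: CHO-derived RD-HGA16 cells with stable Gα16 and human TAAR1; timing: 17-24 h seeding, 75 min 37 °C dye, 30 min RT; read-out: % activation from peak over basal fluorescence ratio, DMSO-to-PEA scaled; measured by: kinetic Fluo-8 calcium fluorescence; benchmarks: low control DMSO, high control PEA (EC100); doses: 3 µM single concentration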
HTR2A ag: mouse Htr2a agonists via beta-arrestin recruitment, primary screen, cell-based, luminescence. activation, % at 7.6 µM. CHO-K1 mHTR2A beta-arrestin complementation; percent of 30 µM serotonin response. AID 624169, 2012. 5-hydroxytryptamine receptor 2A (Mus musculus), P35363. actives 0.66% (n = 360,000);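 active means activation above a run cutoff, the mean activation of all tested compounds plus 3 SD, cut at about 14% in these data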;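 further: 0% = plate median of compound wells and 100% = 30 µM serotonin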
MC4R antag cAMP: MC4R antagonists of cAMP signaling, primary screen, cell-based, TR-FRET, antagonist arm of biased-ligand search; Melanocortin receptor 4 (Homo sapiens), P32245; MC4R-expressing cells, MTII-stimulated cAMP, LANCE TR-FRET; inhibition, % at 6.5 µM; actives 0.48% (n = 360,000); AID 540295, 2011;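 active means inhibition above its plate's cutoff, the mean of tested wells on that plate plus 3 SD, cut at about 29% in these data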;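 further: 0% = Melanotan II alone and 100% = Melanotan II plus saturating MCL0020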
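Material: U2OS-MC4R stable cell line | Reagent: Melanotan II challenge after compound preincubation | Doses: One concentration, 6.5 µM nominal | Incubation: 30-min compound preincubation, 1-h Melanotan II challenge, 1-h detection, room temperature | Signal: TR-FRET cAMP assay | Replicates: One well per compound, no replicates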
MC4R barr ag: MC4R beta-arrestin agonists, retest, confirmation, cell-based, luminescence, U2OS. shares compounds with MC4R ag barr. U2OS MC4R beta-arrestin recruitment; scaled DMSO 0%, Melanotan II 100%. activation, % at 8.9 µM. actives 31% (n = 2,400);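 active means mean activation across replicates above the hit cutoff set in the earlier primary screen, cut at about 8% in these data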
MOR-DOR barr ag: agonists of MOR-DOR heterodimerization, counter-screen for MC4R biased agonist project, cell-based, luminescence; AID 602194, 2012; U2OS PathHunter beta-arrestin, beta-gal luminescence; percent of deltorphin B response, DMSO zero; shares compounds with MC4R ag barr; actives 5.8% (n = 2,400); activation, % at 9.2 µM;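 active means mean activation across replicates exceeds the hit threshold derived in the earlier primary screen, cut at about 18% in these data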;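 further: 100% = deltorphin B at 0.9 µM final and 0% = DMSO alone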
Starred values were filed as active, the others as inactive; . = no result shown. The list is not random: actives were taken first. Their share in the collection is about 4.3%.

SMILES	Beta2AR agonist	MC4R ag barr	TAAR1 antag	TAAR1 ag	HTR2A ag	MC4R antag cAMP	MC4R barr ag	MOR-DOR barr ag
COc1ccccc1N1CCN(C(=O)CN2C(=O)c3cccc4cccc(c34)C2=O)CC1	11.6	0.1	19.4	3.8	-1.6	17.7	.	.
CCOC(=O)CN(c1sc(C)c(C)c1C(=O)OCC)S(=O)(=O)c1ccc(C)cc1	.	0.2	8.9	-1.4	-3.1	8.6	.	.
CC(C)NC(=O)Nc1ccc2c(c1)C(=O)N([C@@H](C)CO)C[C@H](C)[C@H](CN(C)S(=O)(=O)c1ccccc1)OCCCC[C@H](C)O2	.	0.6	2.3	-0.1	-2.0	9.6	.	.
O=C(O)C1C2CCC(C2)C1C(=O)Nc1ccccc1 (centres undefined)	-3.7	-1.0	3.2	-0.7	2.6	8.8	.	.
CCOC(=O)C(=O)N(C)c1c(CC)nc2c(OCc3ccc(OC(F)F)cc3)cccn12	.	-0.4	-2.1	1.0	-4.4	0.7	.	.
COc1cc(-c2cc3nc(NCc4ccco4)ccn3n2)cc(OC)c1OC	.	1.3	20.7	2.0	1.2	-1.6	.	.
CSCCC(NC(=O)c1ccc([N+](=O)[O-])cc1Cl)C(=O)OCC(=O)N1CCN(C(C)=O)CC1 (centres undefined)	-6.2	-2.2	-19.6	0.8	2.9	10.9	.	.
CCOC(=O)c1ccc(NC(=O)Nc2cc(C)on2)cc1	-0.3	10.5*	-5.7	20.8	-1.7	1.4	4.4	7.1
CC(=O)Nc1ccc(NC(=O)c2cccc(-c3cc4ccccc4oc3=O)c2)cc1	-21.8	-0.8	13.8	3.5	1.9	10.4	.	.
O=C(Nc1ccccc1-c1ccccc1)c1cc(C(F)(F)F)cc(C(F)(F)F)c1	-2.0	17.2*	-12.3	-1.6	1.5	13.3	-0.9	4.4
CCCCCN=C(N)N/N=C/c1c[nH]c2ccc(OC)cc12	47.1*	10.1*	-26.3	31.4	2.7	12.8	14.5*	30.9*
O=S(=O)(N(Cc1ccccc1)[C@@H](CO)Cc1ccccc1)N(Cc1ccccc1)[C@@H](CO)Cc1ccccc1	-10.7	12.8*	48.2	14.8	-2.8	13.4	4.6	4.8
C=CCn1c(SCC(=O)NC(=O)NCc2ccco2)nc2sc(CC)cc2c1=O	-6.6	11.6*	-10.8	-0.5	2.3	-5.7	1.9	3.1
O=C(COC(=O)c1ccccc1O)Nc1cccc2ccccc12	-2.0	12.5*	-7.3	3.5	-6.5	-1.9	0.6	2.2
COC(=O)C(Cc1c[nH]c2ccccc12)NC(C)=O (centres undefined)	-6.6	-1.1	2.3	1.6	6.3	2.0	.	.
O=C(COC(=O)c1ccc(S(=O)(=O)N2CCCCC2)cc1)Nc1ccccc1Cl	5.7	23.2*	2.5	0.7	0.4	13.9	-0.2	2.4
COc1ccc(-c2nsc(SCC(=O)Nc3cc(C)on3)n2)cc1	3.2	17.0*	6.0	0.7	0.2	5.8	-0.6	7.0
COc1ccc(CN2CCN(C(=O)c3ccc(S(=O)(=O)N4CCCCCC4)cc3)CC2)cc1	0.8	-2.5	17.9	6.3	0.5	19.6	.	.
CC(=O)Nc1ccc(SCCN2CC[C@@H](C)CCC2=O)cc1	-4.2	-0.2	3.7	15.0	6.6	9.6	.	.
Cc1cc(C)c(/C=N/NC(=O)c2nnn(-c3nonc3N)c2CN2CCC(C)CC2)c(C)c1	-2.1	17.4*	-58.5	-2.9	-8.0	15.3	15.5*	4.8
NC(=O)N/N=C/c1c(Sc2nnnn2-c2ccccc2)nc2ccccn2c1=O	0.4	-3.7	-13.6	0.7	-4.2	-5.7	.	.
CCCc1c(C(=O)N/N=C/c2cccc3ccccc23)nnn1-c1nonc1N	.	17.5*	3.3	0.2	-5.8	11.5	1.4	3.2
Cc1ccc(C(=O)OCC(=O)NCC2CCCO2)c(C)c1 (centres undefined)	5.0	3.4	-15.6	-1.4	0.9	18.7	.	.
Cc1ccccc1OCc1nc2ccccc2c(=O)n1/N=C/c1c[nH]c2ccccc12	9.1	28.5*	30.3	5.2	4.5	-2.6	8.2	6.0
Cn1ncc(Cl)c1C(=O)Nc1nnc(C2CC2)s1	6.5	-4.1	-6.0	0.4	-0.7	3.7	.	.
SMILES	Beta2AR agonist	MC4R ag barr	TAAR1 antag	TAAR1 ag	HTR2A ag	MC4R antag cAMP	MC4R barr ag	MOR-DOR barr ag
Cc1cccc(NC(=O)COC(=O)c2ccc(S(=O)(=O)N3CCCCCC3)cc2)c1	-8.8	12.0*	-11.9	1.0	2.9	8.0	1.8	3.1
CCOc1ccccc1OCCCC(=O)Nc1ccc(Cl)c(S(=O)(=O)N2CCOCC2)c1	-5.3	-0.6	21.0	7.7	3.1	4.9	.	.
Cc1cc2oc(C(=O)Nc3c(C)n(C)n(-c4ccccc4)c3=O)c(C)c2cc1C	-1.9	2.3	-24.2	3.7	1.4	1.3	.	.
O=C(CCCn1c(SCC(=O)c2ccc(F)cc2)nc2ccccc2c1=O)NCc1ccccc1	-6.0	24.3*	15.9	8.3	-8.2	11.6	2.5	13.3
O=C(c1ccc(COc2ccccc2Br)o1)N1N=C(C(F)F)CC1(O)C(F)F (centres undefined)	4.9	14.5*	10.4	-0.5	-3.5	12.9	8.0	11.5
CSc1ncccc1C(=O)OCc1ccc([N+](=O)[O-])cc1	1.5	11.9*	4.4	-0.4	2.2	2.1	0.7	3.3
COc1cc(NC(=O)c2ccc(Cl)cc2Cl)ccc1NC(=O)c1cccs1	-12.0	21.0*	0.4	0.6	7.4	22.8	1.4	6.0
Cc1ccc(NC(=O)CCNS(=O)(=O)c2ccc3[nH]c(=O)oc3c2)c(C)c1	3.0	0.3	-0.7	0.2	1.5	-2.5	.	.
O=C1Nc2ccccc2N=C(c2ccc3c(c2)OCO3)C1N(C(=O)c1ccnc2ccccc12)c1ccccc1 (centres undefined)	.	.	12.9	0.9	-2.8	.	.	.

Source: PubChem BioAssay
